The test system of data set [1] is Candida albicans. The data set can be described thus: Antifungal activity against Candida albicans DAY185 assessed as lowest compound concentration causing =>80% reduction in cell viability after 48 hrs by XTT assay. It counts as organism-based. A general note: Tetrazolium assays rely on reduction of a dye to a coloured formazan, in cell work by metabolically active cells.

Data set [2] has as its system Candida albicans. The data set can be described thus: Antifungal activity against Candida albicans DAY185 assessed as inhibition of biofilm formation after 48 hrs by XTT assay. The data set is classed as functional, organism-based.
The test system of data set [3] is MIA PaCa-2. The data set can be described thus: Cytotoxicity against human MIAPaCa2 after 24 hrs by MTT assay. The data set is classed as cell-based. Conditions: MIA PaCa-2, 24 h. The method in brief: (§1)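 MIA PaCa-2 cells, 10^4 per well, attached overnight at 37 °C, 5% CO2; compounds in DMSO added (final DMSO 1% by vol.), 24 h exposure; viability by MTT assay.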

Data set [4] concerns Candida albicans. The data set can be described thus: Antifungal activity against Candida albicans DAY185 assessed as inhibition of hyphae formation after 6 hrs by phase contrast microscopic analysis. It counts as functional, organism-based. The method in brief:
(§2)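 BHI overnight cells washed, suspended in PBS, seeded 1×10^6 cells/well, 37 °C 1 h; non-adherent cells washed off; RPMI 1640 with 2% glucose plus compound in DMSO (1% by vol.), 37 °C up to 24 h; germ tubes/hyphae scored by phase contrast microscopy (×200) at 2.5, 6 and 24 h.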

In data set [5] the test system is Candida albicans. The data set can be described thus: Antifungal activity against Candida albicans DAY185 assessed as truncated hyphae formation at 50 uM after 24 hrs by phase contrast microscopic analysis. The data set is classed as functional, organism-based. An outline of the steps: as §2
Data set [6] relates to Candida albicans. The data set can be described thus: Antifungal activity against Candida albicans DAY185 assessed as inhibition of hyphae formation at 50 uM after 6 hrs by phase contrast microscopic analysis. It counts as functional, organism-based. An outline of the steps: as §2
Data set [7] relates to Candida albicans. The data set can be described thus: Antifungal activity against Candida albicans DAY185 assessed as inhibition of germ tube formation at 50 uM after 6 hrs by phase contrast microscopic analysis. The data set is classed as functional, organism-based. The method in brief:
as §2

The test system of data set [8] is Candida albicans. The data set can be described thus: Antifungal activity against Candida albicans DAY185 assessed as inhibition of biofilm formation at 0.2 to 100 uM administered 8 hrs after microbial seeding in 96-well microplate followed by 48 hrs incubation by XTT assay. The data set is classed as functional, organism-based. The method in brief: (§3)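 Time-of-addition variant of the biofilm assay: compound 100 to 0.2 μM added at -0.5, 0, 2, 4, 6 or 8 h after seeding in RPMI 1640/MOPS; at 48 h wells washed twice with PBS, biofilm quantified by XTT; triplicate in each of three trials; IC50 for 50% reduction of biofilm formation from curve fitting.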

Data set [9] concerns Candida albicans. The data set can be described thus: Antifungal activity against Candida albicans DAY185 assessed as inhibition of biofilm formation at 0.2 to 100 uM administered 2 to 4 hrs after microbial seeding in 96-well microplate followed by 48 hrs incubation by XTT assay. The data set is classed as functional, organism-based. The method in brief:
as §3

The test system of data set [10] is MIA PaCa-2. The data set can be described thus: Cytotoxicity against human MIAPaCa2 up to 200 uM after 24 hrs by MTT assay. The data set is classed as cell-based. As to conditions: mia paca-2, 24 h. An outline of the steps: as §1
The subject of data set [11] is Candida albicans. The data set can be described thus: Antifungal activity against Candida albicans DAY185 assessed as inhibition of biofilm formation at 0.2 to 100 uM administered 6 hrs after microbial seeding in 96-well microplate followed by 48 hrs incubation by XTT assay. The data set is classed as functional, organism-based. The method in brief: as §3

Calls of active or inactive are those of the source. The calls are words filed in the database; no cut-off is given here.

The source of these data is ChEMBL document CHEMBL2040763, “Waikialoid A suppresses hyphal morphogenesis and inhibits biofilm development in pathogenic Candida albicans” (J Nat Prod, 2012).

Take `CC1(C)C=Cc2c(ccc3c2[N+]([O-])=C2C3=C[C@@]34NC(=O)[C@]5(CCCN5C3=O)C[C@H]4C2(C)C)O1` [AVRAINVILLAMIDE]: in the data set on Candida albicans [1], the MIC is over 200 µM. The IC50 is 43.3 µM with Candida albicans [2] and 11.3 µM with MIA PaCa-2 [3].
For the compound `CC(C)=CCC/C(C)=C/CC/C(C)=C/CO` [FARNESOL], the MIC in the data set on Candida albicans [1] was over 200 µM. For the same compound, the IC50 with Candida albicans [2] worked out at 129 µM.
The like results for `CC1(C)C=Cc2c(ccc3c2NC(=O)[C@@]32C[C@@]34NC(=O)[C@]5(CCCN5C3=O)C[C@H]4C2(C)C)O1` [NOTOAMIDE B] were, in that order, over 200 µM and 109 µM.
The like results for `CC1(C)C=Cc2c(ccc3c4c([nH]c23)C(C)(C)[C@@H]2C[C@]35CCCN3C(=O)[C@]2(NC5=O)[C@H]4O)O1` [NOTOAMIDE R] were, in that order, over 200 µM and 97.3 µM.
In the case of `CC1(C)C=Cc2c(ccc3c2NC(=O)[C@@]32[C@H](O)[C@@]34NC(=O)[C@]5(CCCN5C3=O)C[C@H]4C2(C)C)O1` [SCLEROTIAMIDE], the MIC with Candida albicans [1] is over 200 µM. For the same compound, the IC50 in the data set with Candida albicans [2] was 93.5 µM.
The corresponding values for `CC1(C)C=Cc2c(ccc3c4c([nH]c23)C(C)(C)[C@@H]2C[C@]35CCCN3C(=O)[C@@]2(C4)NC5=O)O1` [STEPHACIDIN A] are over 200 µM and 55.2 µM.
On to `C/C=C/C=C/C=C/[C@H]1C[C@@H](O)CC(=O)[C@@H]1C` [WAIKIALIDE A], for which the inhibition result with Candida albicans [4] is “Dose-dependent effect”. Besides, the result in the data set on Candida albicans [5] was Active. The MIC in the data set with Candida albicans [1] is over 200 µM. The inhibition entry in the data set on Candida albicans [6] and with Candida albicans [7] was “Active” throughout. In addition, in the data set with Candida albicans [2], the IC50 was found to be 32.4 µM.
Turning to `C/C=C/C=C/C=C/[C@H]1C[C@@H](O)C[C@@H](O)[C@@H]1C` [WAIKIALIDE B], in the data set on Candida albicans [1], the MIC is over 200 µM. Also, the IC50 in the data set with Candida albicans [2] is 97 µM.
As for `CC1(C)C=Cc2c(ccc3c2[N+]([O-])=C2C(C)(C)[C@@H]4C[C@]56CCCN5C(=O)[C@]4(NC6=O)[C@H]4N5C(=O)[C@@]67CCCN6C(=O)[C@@]56[C@H](c5c([nH]c8c9c(ccc58)OC(C)(C)C=C9)C(C)(C)[C@@H]6C7)[C@]234)O1` [WAIKIALOID A], the inhibition entry in the data set with Candida albicans [4] and with Candida albicans [2] was “Dose-dependent effect” each time. In the data set on Candida albicans [5], the result was Active. In the data set with Candida albicans [1], the MIC is over 200 µM. Further, the inhibition result in the data set on Candida albicans [8] and with Candida albicans [11] was “inactive” in each case. The inhibition entry with Candida albicans [9], with Candida albicans [6] and in the data set with Candida albicans [7] was “Active” throughout. Moreover, the IC50 in the data set with Candida albicans [2] worked out at 1.4 µM. Also, in the data set on MIA PaCa-2 [10], the Activity entry was “Non-toxic”.
As for `CC1(C)C=Cc2c(ccc3c2[N+]([O-])=C2C(C)(C)[C@@H]4C[C@]56CCCN5C(=O)[C@]4(NC6=O)[C@H]4N5C(=O)[C@@]67CCCN6C(=O)[C@@]56[C@@H]([C@]234)[C@]2(O)C(=[N+]([O-])c3c2ccc2c3C=CC(C)(C)O2)C(C)(C)[C@@H]6C7)O1` [WAIKIALOID B], the MIC in the data set with Candida albicans [1] is over 200 µM. Further, the figures for the half-inhibitory concentration (IC50) in the data set with Candida albicans [2] and in the data set with MIA PaCa-2 [3] were 46.3 µM and 8.2 µM, respectively.

By IC50 is commonly meant the midpoint of a concentration-inhibition curve.
